Reference: ChEMBL document CHEMBL1667822, “Selective antagonists of mouse trace amine-associated receptor 1 (mTAAR1): discovery of EPPTB (RO5212773)” (Bioorg Med Chem Lett, 2011)
pIC50, pKi: −log10 of the molar value.

What was measured:
[1] = biological target: Muscarinic acetylcholine receptor M3 (Homo sapiens) (UniProt P20309); assay: Displacement of [3H]4-DAMP from human recombinant muscarinic M3 receptor expressed in CHO cells; type: cell-based; conditions: concentration not given here
[2] = biological target: 5-hydroxytryptamine receptor 2A (Homo sapiens) (UniProt P28223); assay: Displacement of [3H]Ketanserin from human recombinant 5HT2A receptor expressed in HEK293 cells; type: cell-based; conditions: concentration not given here
[3] = Clearance in mouse at 2.5 mg/kg, iv; type: ADME, organism-based; design: dose 2.5 mg/kg, route intravenous; conditions: in vivo
Outline: (§1)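 Single-dose pharmacokinetics in mice comparing parenteral routes: intravenous at 2.5 mg/kg and intraperitoneal at 5 mg/kg. Plasma concentrations were followed over time. Bioavailability was derived for the ip route, and Cmax was taken from the ip plasma profile.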

[4] = biological target: Beta-2 adrenergic receptor (Homo sapiens) (UniProt P07550); assay: Displacement of [3H](-)CGP 12177 from human recombinant beta2 receptor expressed in CHO cells; type: cell-based; conditions: concentration not given here
Sequence of Beta-2 adrenergic receptor (Homo sapiens) (P07550 whole entry, looked up): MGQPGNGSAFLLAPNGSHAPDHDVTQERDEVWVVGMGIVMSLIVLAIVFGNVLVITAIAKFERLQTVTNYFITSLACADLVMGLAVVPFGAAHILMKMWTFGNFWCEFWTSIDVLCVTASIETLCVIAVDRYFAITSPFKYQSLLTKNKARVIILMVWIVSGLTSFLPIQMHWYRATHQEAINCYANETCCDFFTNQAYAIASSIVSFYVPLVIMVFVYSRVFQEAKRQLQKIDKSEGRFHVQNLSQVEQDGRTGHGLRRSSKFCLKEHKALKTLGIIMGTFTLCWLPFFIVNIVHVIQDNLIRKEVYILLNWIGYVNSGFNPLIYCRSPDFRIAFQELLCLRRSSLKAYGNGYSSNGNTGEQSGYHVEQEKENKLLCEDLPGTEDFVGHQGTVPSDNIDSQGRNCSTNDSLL

[5] = Cmax in mouse at 5 mg/kg, ip; type: ADME, organism-based; design: dose 5 mg/kg, route intraperitoneal; conditions: in vivo; outline: as §1
[6] = biological target: Kappa-type opioid receptor (Rattus norvegicus) (UniProt P34975); assay: Displacement of [3H]U69593 from rat recombinant kappa opioid receptor expressed in CHO cells; type: cell-based; conditions: concentration not given here
[7] = biological target: Histamine H1 receptor (Homo sapiens) (UniProt P35367); assay: Displacement of [3H]pyrilamine from human recombinant histamine H1 receptor expressed in HEK293 cells; type: cell-based; conditions: concentration not given here
Rattus norvegicus [8] = species: Rattus norvegicus; assay: Displacement of [3H]batrachotoxinin from sodium channel in rat cerebral cortex; type: tissue-based; conditions: concentration not given here
[9] = biological target: monoamine oxidase-A (MAO-A) (Rattus norvegicus, UniProt P21396); assay: Inhibition of rat monoamine oxidase-A at 10 uM
[10] = biological target: Nociceptin receptor (Homo sapiens) (UniProt P41146); assay: Displacement of [3H]nociceptin from human recombinant ORL1 receptor expressed in H recombinant HEK293 cells; type: cell-based; conditions: concentration not given here
[11] = biological target: T1, Trace amine-associated receptor 1 (Rattus norvegicus, UniProt Q923Y9); assay: Antagonist activity at rat TAAR1 assessed as reversal of endogenous beta-PEA effect; type: functional
T1 sequence (Q923Y9 whole entry): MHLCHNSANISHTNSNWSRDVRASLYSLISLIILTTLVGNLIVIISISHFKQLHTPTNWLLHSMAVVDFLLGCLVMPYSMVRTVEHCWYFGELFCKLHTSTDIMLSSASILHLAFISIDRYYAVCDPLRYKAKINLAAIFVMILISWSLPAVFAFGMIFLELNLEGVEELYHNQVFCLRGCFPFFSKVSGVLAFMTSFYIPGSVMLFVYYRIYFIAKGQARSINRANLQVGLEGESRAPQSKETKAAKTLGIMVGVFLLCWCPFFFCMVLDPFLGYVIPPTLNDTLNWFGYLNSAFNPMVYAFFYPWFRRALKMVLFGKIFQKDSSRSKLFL
Outline: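 cAMP functional assay in vitro measuring reversal of the effect of endogenous agonist beta-PEA; 100% antagonistic efficacy defined as 0% min% stimulation. Residual stimulation by beta-PEA recorded at the maximum test-compound concentration. Values are the average of at least two independent experiments; duplicates typically within a twofold margin.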

[12] = Half life in mouse at 2.5 mg/kg, iv; type: ADME, organism-based; design: dose 2.5 mg/kg, route intravenous; conditions: in vivo; outline: as §1
[13] = biological target: C-X-C chemokine receptor type 2 (Homo sapiens) (UniProt P25025); assay: Displacement of [125I]IL-8 from human recombinant CXCR2 receptor expressed in HEK293 cells; type: cell-based; conditions: concentration not given here
[14] = biological target: Type-1 angiotensin II receptor (Homo sapiens) (UniProt P30556); assay: Displacement of [125I][Sar1,Ile8]-AT II from human recombinant AT1 receptor expressed in HEK293 cells; type: cell-based; conditions: concentration not given here
Sequence of Type-1 angiotensin II receptor (Homo sapiens) (P30556 whole entry): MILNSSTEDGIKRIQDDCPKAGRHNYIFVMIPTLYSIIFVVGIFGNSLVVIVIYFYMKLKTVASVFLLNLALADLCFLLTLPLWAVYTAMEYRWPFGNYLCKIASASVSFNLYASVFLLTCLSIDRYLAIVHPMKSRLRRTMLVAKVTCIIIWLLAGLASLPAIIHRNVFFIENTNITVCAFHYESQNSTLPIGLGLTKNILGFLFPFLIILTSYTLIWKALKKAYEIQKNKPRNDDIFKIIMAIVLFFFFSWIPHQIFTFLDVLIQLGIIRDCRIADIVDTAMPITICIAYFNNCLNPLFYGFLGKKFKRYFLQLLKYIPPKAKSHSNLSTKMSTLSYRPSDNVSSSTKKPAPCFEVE

[15] = biological target: Trace amine-associated receptor 1 (Mus musculus, UniProt Q923Y8); assay: Inhibition of mouse TAAR1
[16] = biological target: D(2) dopamine receptor (Homo sapiens) (UniProt P14416); assay: Displacement of [3H]spiperone from human recombinant dopamine D2S receptor expressed in HEK293 cells; type: cell-based; conditions: concentration not given here
[17] = biological target: D(1A) dopamine receptor (Homo sapiens) (UniProt P21728); assay: Displacement of [3H]SCH 23390 from human recombinant dopamine D1 receptor expressed in CHO cells; type: cell-based; conditions: concentration not given here
Rattus norvegicus [18] = species: Rattus norvegicus; assay: Displacement of [3H]flunitrazepam from BZD receptor in rat cerebral cortex; type: tissue-based; conditions: concentration not given here
[19] = Ratio of drug level in brain to plasma in mouse at 2.5 mg/kg, iv; type: ADME, organism-based; design: dose 2.5 mg/kg, route intravenous; conditions: read-out: BPR
Outline: (§2)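 Single-dose pharmacokinetics in mice with parenteral dosing, either 2.5 mg/kg iv or 5 mg/kg ip. Drug levels were measured in plasma, with brain exposure taken as the brain/plasma concentration ratio.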

[20] = biological target: Neurotensin receptor type 1 (Homo sapiens) (UniProt P30989); assay: Displacement of [125I]Tyr3-neurotensin from human recombinant NT1 receptor expressed in H recombinant CHO cells; type: cell-based; conditions: concentration not given here
Sequence of Neurotensin receptor type 1 (Homo sapiens) (P30989 whole entry): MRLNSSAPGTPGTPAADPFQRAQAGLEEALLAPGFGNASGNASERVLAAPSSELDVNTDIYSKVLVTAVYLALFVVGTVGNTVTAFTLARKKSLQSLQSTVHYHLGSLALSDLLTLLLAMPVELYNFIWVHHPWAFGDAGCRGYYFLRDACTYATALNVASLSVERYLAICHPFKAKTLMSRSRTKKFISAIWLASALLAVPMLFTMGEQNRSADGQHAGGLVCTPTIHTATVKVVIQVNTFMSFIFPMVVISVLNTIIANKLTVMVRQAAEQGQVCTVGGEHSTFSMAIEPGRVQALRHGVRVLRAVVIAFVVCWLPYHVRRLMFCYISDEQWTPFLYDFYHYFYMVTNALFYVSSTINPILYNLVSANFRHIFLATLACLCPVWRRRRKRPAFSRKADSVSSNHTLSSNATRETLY

[21] = biological target: Cannabinoid receptor 1 (Homo sapiens) (UniProt P21554); assay: Inhibition of human cannabinoid CB1 receptor at 10 uM
Sequence of Cannabinoid receptor 1 (Homo sapiens) (P21554 whole entry): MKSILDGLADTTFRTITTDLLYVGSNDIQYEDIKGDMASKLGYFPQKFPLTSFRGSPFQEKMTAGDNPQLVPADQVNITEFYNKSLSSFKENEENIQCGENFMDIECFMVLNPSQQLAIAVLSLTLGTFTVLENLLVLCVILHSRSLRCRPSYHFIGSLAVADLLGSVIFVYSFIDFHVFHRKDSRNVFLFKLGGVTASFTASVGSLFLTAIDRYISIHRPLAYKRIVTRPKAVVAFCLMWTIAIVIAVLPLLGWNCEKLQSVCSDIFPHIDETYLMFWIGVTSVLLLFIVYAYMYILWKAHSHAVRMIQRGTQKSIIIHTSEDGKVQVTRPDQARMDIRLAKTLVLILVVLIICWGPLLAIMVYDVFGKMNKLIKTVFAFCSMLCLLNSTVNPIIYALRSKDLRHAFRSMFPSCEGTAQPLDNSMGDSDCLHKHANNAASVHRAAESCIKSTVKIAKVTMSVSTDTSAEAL

[22] = biological target: T2, Trace amine-associated receptor 1 (Homo sapiens, UniProt Q96RJ0); assay: Inhibition of human TAAR1
T2 sequence (Q96RJ0 whole entry): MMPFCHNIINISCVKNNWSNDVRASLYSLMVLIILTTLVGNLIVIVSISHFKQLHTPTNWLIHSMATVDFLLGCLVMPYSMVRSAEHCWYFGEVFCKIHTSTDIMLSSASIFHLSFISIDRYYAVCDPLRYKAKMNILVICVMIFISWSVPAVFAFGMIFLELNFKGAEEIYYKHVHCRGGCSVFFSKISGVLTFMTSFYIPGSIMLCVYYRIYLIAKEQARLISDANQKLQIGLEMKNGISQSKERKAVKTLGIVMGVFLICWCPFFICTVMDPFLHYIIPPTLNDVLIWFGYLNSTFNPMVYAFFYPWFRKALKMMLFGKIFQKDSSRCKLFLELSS
Outline: (§3)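 In vitro cAMP functional assay with antagonism read as reversal of the response to the endogenous agonist beta-PEA. Efficacy was scaled so that 100% equals 0% minimum stimulation. Residual beta-PEA stimulation was taken at the highest test-compound concentration. Values are means of at least two independent experiments, with duplicates typically within a twofold margin.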

[23] = biological target: Sodium-dependent noradrenaline transporter (Homo sapiens) (UniProt P23975); assay: Inhibition of human norepinephrine transporter at 10 uM
[24] = biological target: Trace amine-associated receptor 1 (Mus musculus) (UniProt Q923Y8); assay: Antagonist activity at mouse TAAR1 assessed as residual stimulation by in vitro cAMP functional assay relative to control; design: concentration or dose not given beside the values
Outline: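 Mouse TAAR1 in vitro cAMP functional assay using the endogenous agonist β-PEA. The read-out is the residual β-PEA stimulation remaining at the maximum test-compound concentration. Values are averages of at least two independent experiments.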

[25] = biological target: Vasopressin V1a receptor (Homo sapiens) (UniProt P37288); assay: Displacement of [3H]AVP from human recombinant V1a receptor expressed in H recombinant CHO cells; type: cell-based; conditions: concentration not given here
[26] = Volume of distribution at steady state in mouse at 2.5 mg/kg, iv; type: ADME, organism-based; design: dose 2.5 mg/kg, route intravenous; conditions: in vivo, read-out: Vdss; outline: as §2
[27] = biological target: Somatostatin receptor (Mus musculus) (UniProt P30935+O08858+P30875+P30873+P49660); assay: Inhibition of mouse somatostatin receptor at 10 uM; type: protein assay
Sequence of Somatostatin receptor (Mus musculus) (P30935 whole entry): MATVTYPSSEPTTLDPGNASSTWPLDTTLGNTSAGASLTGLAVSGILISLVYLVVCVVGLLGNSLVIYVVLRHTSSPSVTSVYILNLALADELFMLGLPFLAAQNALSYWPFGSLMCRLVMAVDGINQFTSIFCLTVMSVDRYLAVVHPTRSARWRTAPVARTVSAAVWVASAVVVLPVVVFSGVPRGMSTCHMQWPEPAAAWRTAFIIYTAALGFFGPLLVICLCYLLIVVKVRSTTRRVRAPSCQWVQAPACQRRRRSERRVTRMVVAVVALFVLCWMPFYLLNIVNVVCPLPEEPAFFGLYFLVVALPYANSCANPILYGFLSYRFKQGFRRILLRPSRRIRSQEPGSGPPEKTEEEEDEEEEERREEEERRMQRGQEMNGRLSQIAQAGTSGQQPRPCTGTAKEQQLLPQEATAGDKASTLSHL
Sequence of Somatostatin receptor (Mus musculus) (O08858 whole entry): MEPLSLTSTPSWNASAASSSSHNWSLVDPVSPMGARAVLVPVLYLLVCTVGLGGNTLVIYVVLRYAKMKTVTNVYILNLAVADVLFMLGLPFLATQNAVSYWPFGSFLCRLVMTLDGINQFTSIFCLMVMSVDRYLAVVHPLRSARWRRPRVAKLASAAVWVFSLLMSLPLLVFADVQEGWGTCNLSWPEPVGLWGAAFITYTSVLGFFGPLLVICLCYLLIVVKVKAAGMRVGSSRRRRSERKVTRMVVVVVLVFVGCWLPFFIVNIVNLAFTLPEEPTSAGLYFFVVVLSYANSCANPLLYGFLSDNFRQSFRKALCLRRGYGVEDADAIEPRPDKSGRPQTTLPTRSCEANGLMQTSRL
Sequence of Somatostatin receptor (Mus musculus) (P30875 whole entry): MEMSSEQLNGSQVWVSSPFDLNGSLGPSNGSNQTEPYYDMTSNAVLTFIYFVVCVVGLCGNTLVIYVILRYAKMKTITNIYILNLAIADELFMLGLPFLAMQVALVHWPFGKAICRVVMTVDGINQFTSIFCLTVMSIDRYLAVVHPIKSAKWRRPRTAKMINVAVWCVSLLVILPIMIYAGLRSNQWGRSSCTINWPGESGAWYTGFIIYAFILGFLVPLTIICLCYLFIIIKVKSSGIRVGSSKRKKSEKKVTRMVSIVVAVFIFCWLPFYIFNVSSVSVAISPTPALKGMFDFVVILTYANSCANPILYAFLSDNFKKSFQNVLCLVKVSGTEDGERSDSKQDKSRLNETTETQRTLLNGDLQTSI
Sequence of Somatostatin receptor (Mus musculus) (P30873 whole entry): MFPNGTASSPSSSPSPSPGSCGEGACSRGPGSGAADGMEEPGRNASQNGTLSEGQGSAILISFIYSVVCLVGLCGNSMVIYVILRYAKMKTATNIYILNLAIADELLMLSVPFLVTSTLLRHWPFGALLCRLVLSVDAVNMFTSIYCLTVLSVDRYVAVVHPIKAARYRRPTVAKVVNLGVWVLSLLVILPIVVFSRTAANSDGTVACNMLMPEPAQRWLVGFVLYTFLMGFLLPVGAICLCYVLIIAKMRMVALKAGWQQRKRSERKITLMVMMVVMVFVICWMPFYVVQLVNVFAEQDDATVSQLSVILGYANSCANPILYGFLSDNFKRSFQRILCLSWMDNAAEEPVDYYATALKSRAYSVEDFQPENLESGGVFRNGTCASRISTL
Sequence of Somatostatin receptor (Mus musculus) (P49660 with tags, fused parts or gaps): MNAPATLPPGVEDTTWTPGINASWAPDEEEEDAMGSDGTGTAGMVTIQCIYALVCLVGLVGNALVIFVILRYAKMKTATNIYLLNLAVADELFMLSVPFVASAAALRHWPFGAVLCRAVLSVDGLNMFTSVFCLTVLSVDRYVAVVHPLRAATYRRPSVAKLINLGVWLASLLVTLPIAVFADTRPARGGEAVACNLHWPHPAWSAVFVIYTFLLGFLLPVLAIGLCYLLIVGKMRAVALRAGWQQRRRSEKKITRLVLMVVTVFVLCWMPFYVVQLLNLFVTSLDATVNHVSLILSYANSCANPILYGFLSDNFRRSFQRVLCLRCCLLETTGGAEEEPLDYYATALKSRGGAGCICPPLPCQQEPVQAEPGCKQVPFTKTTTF

[28] = biological target: Muscarinic acetylcholine receptor M2 (Homo sapiens) (UniProt P08172); assay: Displacement of [3H]AF-DX 384 from human recombinant muscarinic M2 receptor expressed in CHO cells; type: cell-based; conditions: concentration not given here
[29] = biological target: T1, Trace amine-associated receptor 1; assay: Inhibition of rat TAAR1; outline: as §3
[30] = biological target: 5-hydroxytryptamine receptor 1A (Homo sapiens) (UniProt P08908); assay: Displacement of [3H]8-OH-DPAT from human recombinant 5HT1A receptor expressed in HEK293 cells; type: cell-based; conditions: concentration not given here
[31] = Ratio of drug level in brain to plasma in mouse at 5 mg/kg, ip; type: ADME, organism-based; design: dose 5 mg/kg, route intraperitoneal; conditions: read-out: BPR; outline: as §2
[32] = biological target: C-C chemokine receptor type 1 (Homo sapiens) (UniProt P32246); assay: Displacement of [125I]MIP-1a from human recombinant CCR1 receptor expressed in HEK293 cells; type: cell-based; conditions: concentration not given here
Sequence of C-C chemokine receptor type 1 (Homo sapiens) (P32246 whole entry): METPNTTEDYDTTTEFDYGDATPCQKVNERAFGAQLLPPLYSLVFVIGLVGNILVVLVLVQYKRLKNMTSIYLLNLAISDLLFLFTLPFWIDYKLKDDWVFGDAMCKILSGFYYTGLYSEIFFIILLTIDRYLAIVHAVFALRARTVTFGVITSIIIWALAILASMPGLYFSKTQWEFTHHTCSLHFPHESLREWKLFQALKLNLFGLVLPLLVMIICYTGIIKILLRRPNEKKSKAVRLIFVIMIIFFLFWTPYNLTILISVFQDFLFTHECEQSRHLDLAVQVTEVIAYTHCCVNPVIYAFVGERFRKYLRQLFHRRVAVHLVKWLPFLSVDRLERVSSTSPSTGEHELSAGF

Sequence of Muscarinic acetylcholine receptor M3 (Homo sapiens) (P20309 whole entry, looked up): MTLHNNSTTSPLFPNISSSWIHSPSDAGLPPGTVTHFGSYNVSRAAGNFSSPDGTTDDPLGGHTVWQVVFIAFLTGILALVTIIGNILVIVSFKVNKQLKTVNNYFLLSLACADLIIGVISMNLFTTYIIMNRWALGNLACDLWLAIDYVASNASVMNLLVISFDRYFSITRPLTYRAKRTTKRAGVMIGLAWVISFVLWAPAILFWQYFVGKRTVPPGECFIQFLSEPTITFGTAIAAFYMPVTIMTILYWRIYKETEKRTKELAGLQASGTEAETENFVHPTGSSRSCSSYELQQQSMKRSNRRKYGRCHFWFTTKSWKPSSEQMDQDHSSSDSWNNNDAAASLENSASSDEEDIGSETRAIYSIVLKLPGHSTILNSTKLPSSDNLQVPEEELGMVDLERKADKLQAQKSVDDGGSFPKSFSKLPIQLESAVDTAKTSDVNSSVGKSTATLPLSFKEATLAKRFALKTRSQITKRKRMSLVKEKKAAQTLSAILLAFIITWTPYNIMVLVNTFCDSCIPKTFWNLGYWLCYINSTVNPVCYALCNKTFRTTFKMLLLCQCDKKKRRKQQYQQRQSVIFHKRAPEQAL

## CCOc1cccc(NC(=O)c2ccc(N3CCCC3)c(C(F)(F)F)c2)c1
[1]
  inhibition: -10%
[2]
  inhibition: 21%
[3]
  clearance: 87 mL/min/kg
[4]
  inhibition: 6%
[5]
  Cmax: 590 ng/mL
[6]
  inhibition: 33%
[7]
  inhibition: 6%
Rattus norvegicus [8]
  inhibition: 88%
[9]
  inhibition at 10 µM: 61%
[10]
  inhibition: 15%
[11]
  pIC50: 5.34
[12]
  half-life: 1.9 h
[13]
  inhibition: 2%
[14]
  inhibition: 5%
[15]
  pKi: 9.05
[16]
  inhibition: 9%
[17]
  inhibition: 25%
Rattus norvegicus [18]
  inhibition: -8%
[19]
  Kp: 0.5
[20]
  inhibition: -5%
[21]
  inhibition: 38%
[22]
  pKi: < 5.30
[23]
  inhibition: 44%
[24]
  Activity: -12%
[25]
  inhibition: 9%
[26]
  Vd: 3.7 L/kg
[27]
  inhibition: 7%
[28]
  inhibition: -1%
[29]
  pKi: 6.03
[30]
  inhibition: 4%
[31]
  Kp: 0.5
[32]
  inhibition: 0%
